From ChEMBL document CHEMBL4033799, “Stable and Long-Lasting, Novel Bicyclic Peptide Plasma Kallikrein Inhibitors for the Treatment of Diabetic Macular Edema” (J Med Chem, 2018)
*1 amine or outer side, *2 acyl side, *3 side chain or, on linkers, in order; H or OH if unused. Where a SMILES comes first, the peptide text is derived from it. Bridges are numbered along the chain shown (N, C = ends). TBMB = c1c(C[*:1])cc(C[*:3])cc1C[*:2]

Experiments:
Plasma kallikrein [1] = target: Plasma kallikrein (Homo sapiens, UniProt P03952); experiment: Inhibition of human plasma kallikrein using fluorogenic H-Pro-Phe-Arg-AMC peptide as substrate preincubated for 15 mins followed by substrate addition measured by fluorescence-based assay; conditions: read-out: Ki(app)
Plasma kallikrein [2] = target: Plasma kallikrein (Rattus norvegicus, UniProt P14272); experiment: Inhibition of recombinant Sprague-Dawley rat plasma kallikrein using fluorogenic H-Pro-Phe-Arg-AMC peptide as substrate preincubated for 15 mins followed by substrate addition measured by fluorescence-based assay; conditions: read-out: Ki(app)
[3] = Aqueous solubility of the compound in buffer; type: physicochemical
Plasma [4] = experiment: Stability in rat plasma at 50 uM incubated for 2 days by MALDI-TOF analysis; type: ADME, cell-free; conditions: 48 h
How it was run: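 Qualitative stability test. 1 mM DMSO stock diluted into citrated rat plasma to 50 μM and held at 37 °C for up to 2 days. Aliquots at time points quenched in 1:1 acetonitrile/methanol and centrifuged. Supernatant mixed with 30 mM ammonium bicarbonate. Parent mass and protease metabolites detected by MALDI-TOF.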

Rattus norvegicus [5] = experiment: Antiinflammatory activity in Sprague-Dawley rat assessed as inhibition carrageenan-induced paw edema at 30 mg/kg, ip pretreated for 15 mins followed by carrageenan challenge measured at 2 hrs post carrageenan challenge; type: functional
How it was run: (§1)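 Male Sprague-Dawley rats received peptide IP (30, 10 or 3 mg/kg), or indomethacin IP at 5 mg/kg, 15 min before subplantar carrageenan. Paw volume was followed over time against a vehicle group.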

Rattus norvegicus [6] = experiment: Antidiabetic activity in STZ-induced diabetic Brown-Norway rat model assessed as reduction in retinal vascular leakage at 100 ug/eye administered via ivt measured at 4 weeks post diabetes onset relative to control; type: functional
How it was run: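 Diabetes was induced with STZ in male Brown-Norway rats. Peptide was given intravitreally at 100 μg/eye. Retinal vascular permeability was read as FITC-BSA extravasation 4 weeks after diabetes onset and compared with vehicle-treated diabetic rats. A soluble VEGF-trap served as positive control.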

Rattus norvegicus [7] = experiment: Antiinflammatory activity in Sprague-Dawley rat assessed as inhibition carrageenan-induced paw edema at 30 mg/kg, ip pretreated for 15 mins followed by carrageenan challenge measured at 1 hr post carrageenan challenge; type: functional; how it was run: as §1
Rattus norvegicus [8] = experiment: Antiinflammatory activity in Sprague-Dawley rat assessed as inhibition carrageenan-induced paw edema at 30 mg/kg, ip pretreated for 15 mins followed by carrageenan challenge measured at 4 hrs post carrageenan challenge; type: functional; how it was run: as §1
Plasma [9] = experiment: Anti-coagulating activity in factor 8-deficient human plasma assessed as increase in coagulation time at 10 uM by aPTT assay; type: functional
How it was run: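 Clotting time measured on a coagulation analyzer using actin FS, 0.025 M CaCl2, FVIII-deficient human plasma and Owren's Veronal Buffer pH 7.35, run per the manufacturer's instructions. Peptide tested from zero (vehicle) up to 10 μM. Each point is the mean ± SD of triplicates.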

Sequence of Plasma kallikrein (Homo sapiens, UniProt P03952) (P03952 20-390 limits assumed): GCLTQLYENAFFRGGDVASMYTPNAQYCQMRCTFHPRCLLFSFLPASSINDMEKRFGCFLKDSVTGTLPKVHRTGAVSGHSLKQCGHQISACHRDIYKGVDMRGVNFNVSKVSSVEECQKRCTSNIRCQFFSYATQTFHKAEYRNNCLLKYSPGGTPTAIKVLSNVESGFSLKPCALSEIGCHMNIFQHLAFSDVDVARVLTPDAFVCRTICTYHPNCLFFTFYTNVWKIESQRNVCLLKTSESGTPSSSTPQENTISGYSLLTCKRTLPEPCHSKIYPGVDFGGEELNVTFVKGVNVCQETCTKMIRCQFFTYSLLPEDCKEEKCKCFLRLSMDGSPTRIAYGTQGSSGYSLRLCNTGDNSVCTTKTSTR
Sequence of Plasma kallikrein (Homo sapiens, UniProt P03952) (P03952 391-638 limits assumed): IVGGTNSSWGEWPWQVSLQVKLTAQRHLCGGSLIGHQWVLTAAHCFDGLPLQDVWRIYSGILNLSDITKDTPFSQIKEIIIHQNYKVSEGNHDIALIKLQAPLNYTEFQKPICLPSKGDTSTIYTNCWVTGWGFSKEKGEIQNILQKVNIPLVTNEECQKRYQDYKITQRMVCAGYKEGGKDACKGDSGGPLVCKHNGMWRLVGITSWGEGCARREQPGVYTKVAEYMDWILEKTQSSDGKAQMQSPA
Sequence of Plasma kallikrein (Rattus norvegicus, UniProt P14272) (P14272 20-390 limits assumed): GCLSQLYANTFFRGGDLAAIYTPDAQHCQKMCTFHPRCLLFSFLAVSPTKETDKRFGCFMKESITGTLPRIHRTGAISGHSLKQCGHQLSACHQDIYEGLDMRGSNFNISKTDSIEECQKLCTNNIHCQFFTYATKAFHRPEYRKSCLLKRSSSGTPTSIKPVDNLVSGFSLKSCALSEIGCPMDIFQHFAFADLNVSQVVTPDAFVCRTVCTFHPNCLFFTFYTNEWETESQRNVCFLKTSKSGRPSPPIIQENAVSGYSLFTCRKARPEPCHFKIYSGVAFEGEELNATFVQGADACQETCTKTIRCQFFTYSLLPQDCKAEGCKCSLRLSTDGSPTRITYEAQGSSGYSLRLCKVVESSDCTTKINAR
Sequence of Plasma kallikrein (Rattus norvegicus, UniProt P14272) (P14272 391-638 limits assumed): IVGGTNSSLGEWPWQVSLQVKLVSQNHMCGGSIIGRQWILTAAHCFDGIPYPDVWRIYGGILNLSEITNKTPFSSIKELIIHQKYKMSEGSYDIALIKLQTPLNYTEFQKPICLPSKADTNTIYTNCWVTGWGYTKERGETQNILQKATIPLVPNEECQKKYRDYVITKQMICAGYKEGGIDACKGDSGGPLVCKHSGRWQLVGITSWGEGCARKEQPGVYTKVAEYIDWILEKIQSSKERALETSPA

| Ki (Plasma kallikrein [1]) | Ki (Plasma kallikrein [2]) | solubility [3] | Stability (Plasma [4]) | SMILES | inhibition in vivo at 30 mg/kg (Rattus norvegicus [5]) | inhibition (INH) (Rattus norvegicus [6]) | inhibition in vivo at 30 mg/kg (Rattus norvegicus [7]) | inhibition in vivo at 30 mg/kg (Rattus norvegicus [8]) | Activity (Plasma [9]) |
| --- | --- | --- | --- | --- | --- | --- | --- | --- | --- |
| 2.3 nM | 0.4 nM | Insoluble | Unstable | CC(C)C[C@@H]1NC(=O)[C@@H]2CCCN2C(=O)[C@H](C)NC(=O)[C@H](CC(=O)O)NC(=O)[C@H](Cc2c[nH]c3ccccc23)NC(=O)[C@@H]2CCCN2C(=O)[C@@H]2CSCc3cc(cc(c3)CSC[C@@H](C(=O)N[C@@H](C)C(=O)O)NC1=O)CSC[C@H](NC(=O)[C@H](C)N)C(=O)N[C@@H](CC(N)=O)C(=O)N[C@@H]([C@@H](C)O)C(=O)N[C@@H](Cc1c[nH]c3ccccc13)C(=O)N[C@@H](CC(N)=O)C(=O)N1CCC[C@H]1C(=O)N[C@@H](Cc1c[nH]c3ccccc13)C(=O)N2 (H-ACNTWNPWCPWDAPLCA-OH; linker 2-9-16 via TBMB) | – | – | – | – | – |
| – | – | – | – | CC(=O)N[C@H]1CSCc2cc3cc(c2)CSC[C@H](NC(=O)[C@H](CCCCNC(=N)N)NC(=O)[C@H](Cc2ccc(O)cc2)NC(=O)[C@@H]2CCN2C(=O)[C@H](Cc2ccccc2)NC(=O)[C@H](CO)NC1=O)C(=O)N[C@@H](C)CN[C@@H](Cc1cnc[nH]1)C(=O)N[C@@H](CCC(N)=O)C(=O)N[C@@H](CC(=O)O)C(=O)N[C@@H](CC(C)C)C(=O)N[C@H](C(=O)O)CSC3 | 52% | 30% | 90% | 32% | 15% |
